{"source": "ChEMBL document CHEMBL4627381", "about": "“Licochalcone A Selectively Resensitizes ABCG2-Overexpressing Multidrug-Resistant Cancer Cells to Chemotherapeutic Drugs” (J Nat Prod, 2020)", "key": {"[1]": {"tested_on": "S1-M1-80", "experiment": "Potentiation of topotecan-induced apoptosis in human S1-M1-80 cells harboring ABCG2 (unknown origin) assessed as early apoptotic cells at 10 uM incubated for 48 hrs by annexin V/propidium iodide staining based flow cytometry (reference value: 3%)", "format": "functional"}, "[2]": {"tested_on": "S1-M1-80", "experiment": "Induction of apoptosis in human S1-M1-80 cells harboring ABCG2 (unknown origin) assessed as necrotic cells at 10 uM incubated for 48 hrs by annexin V/propidium iodide staining based flow cytometry (reference value: 0.3%)", "format": "functional"}, "[3]": {"tested_on": "S1", "experiment": "Induction of apoptosis in human S1 cells assessed as necrotic cells at 10 uM incubated for 48 hrs by annexin V/propidium iodide staining based flow cytometry (reference value: 0.2%)", "format": "functional", "how_it_was_run": "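S1 cells were exposed for 48 h to DMSO, 10 μM compound, 5 μM topotecan, or 5 μM topotecan plus 10 μM compound. They were then stained with 1.25 μg/mL annexin V–FITC and 0.1 mg/mL PI for 15 min at room temperature. 10000 cells per sample were analysed by flow cytometry; three independent experiments.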"}, "[4]": {"tested_on": "LS180", "experiment": "Upregulation of ABCB1 mRNA expression in human LS180 cells at 1 uM by […] relative to control", "format": "functional"}, "[5]": {"tested_on": "HEK293", "experiment": "Cytotoxicity against HEK293 cells after 72 hrs by CCK8 assay", "format": "cell-based", "conditions": "Homo sapiens, HEK293, 72 h", "how_it_was_run": "(§1)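 Cells seeded at 5000/well, allowed 24 h, then exposed to a concentration series for 72 h at 37 °C in DMSO vehicle (up to 0.5% v/v). HEK293 lines were read with CCK-8 and cancer lines with MTT. IC50 was taken from fitted dose-response curves over at least three independent experiments. Lines were kept drug-free for 7 days before assay.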"}, "[6]": {"tested_on": "HEK293", "experiment": "Cytotoxicity against HEK293 cells overexpressing human ABCG2 after 72 hrs by CCK8 assay", "format": "ADME, cell-based", "conditions": "HEK293, 72 h", "how_it_was_run": "as §1"}, "[7]": {"tested_on": "NCI-H460", "experiment": "Effect on topotecan-induced cytotoxicity against human H460 cells assessed as fold change in topotecan IC50 at 1 uM after 72 hrs by MTT assay relative to topotecan IC50", "format": "functional", "how_it_was_run": "(§2)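 Parental S1 colon and H460 lung cancer cells were exposed for 72 h to a mitoxantrone or topotecan concentration series, with or without modulator at 0.5–3.0 μM, and read by MTT. Fold-reversal is IC50 without modulator divided by IC50 with modulator, taken from dose-response curves of three independent experiments.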"}, "[8]": {"target": "T1, Broad substrate specificity ATP-binding cassette transporter ABCG2 (Homo sapiens, UniProt Q9UNQ0)", "T1 sequence (Q9UNQ0 whole entry)": "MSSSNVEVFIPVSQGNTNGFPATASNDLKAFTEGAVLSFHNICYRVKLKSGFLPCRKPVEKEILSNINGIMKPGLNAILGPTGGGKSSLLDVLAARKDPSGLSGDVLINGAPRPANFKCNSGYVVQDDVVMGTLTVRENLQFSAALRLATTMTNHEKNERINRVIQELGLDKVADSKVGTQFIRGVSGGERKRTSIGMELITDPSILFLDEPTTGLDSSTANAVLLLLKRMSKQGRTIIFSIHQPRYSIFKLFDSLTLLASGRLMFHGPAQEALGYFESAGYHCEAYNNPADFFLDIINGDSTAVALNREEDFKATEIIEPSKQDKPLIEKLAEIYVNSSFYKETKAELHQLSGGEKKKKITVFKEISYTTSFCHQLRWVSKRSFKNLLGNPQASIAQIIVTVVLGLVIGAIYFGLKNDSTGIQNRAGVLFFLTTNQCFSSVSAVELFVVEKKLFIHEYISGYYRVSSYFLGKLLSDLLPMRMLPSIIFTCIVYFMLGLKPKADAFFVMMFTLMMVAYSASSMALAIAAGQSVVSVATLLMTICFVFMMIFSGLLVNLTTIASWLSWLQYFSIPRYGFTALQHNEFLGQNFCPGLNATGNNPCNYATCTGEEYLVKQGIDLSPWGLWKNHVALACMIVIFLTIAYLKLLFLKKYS", "experiment": "Reversal of ABCG2 (unknown origin)-mediated multidrug resistance in human S1-M1-80 cells assessed as fold-change in topotecan IC50 at 1 uM after 72 hrs by MTT assay relative to topotecan IC50", "format": "cell-based", "conditions": "s1-m1-80, 72 h", "how_it_was_run": "(§3)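 MTT readout in S1-M1-80 colon cancer cells (mitoxantrone-selected, held in 80 μM mitoxantrone, then drug-free 7 days before assay). Cells were seeded at 5000/well for 24 h, then given increasing mitoxantrone or topotecan with DMSO or non-toxic modulator for 72 h at 37 °C. IC50 came from fitted dose-response curves (at least three independent experiments). Fold-reversal = IC50 without modulator ÷ IC50 with modulator.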"}, "[9]": {"target": "T1, Broad substrate specificity ATP-binding cassette transporter ABCG2", "experiment": "Reversal of ABCG2 (unknown origin)-mediated multidrug resistance in human S1-M1-80 cells assessed as fold-change in topotecan IC50 at 0.5 uM after 72 hrs by MTT assay relative to topotecan IC50", "format": "cell-based", "conditions": "s1-m1-80, 72 h", "how_it_was_run": "as §3"}, "[10]": {"tested_on": "S1", "experiment": "Effect on topotecan-induced cytotoxicity against human S1 cells assessed as fold change in topotecan IC50 at 3 uM after 72 hrs by MTT assay relative to topotecan IC50", "format": "functional", "how_it_was_run": "as §2"}, "[11]": {"tested_on": "S1", "experiment": "Effect on topotecan-induced cytotoxicity against human S1 cells assessed as fold change in topotecan IC50 at 0.5 uM after 72 hrs by MTT assay relative to topotecan IC50", "format": "functional", "how_it_was_run": "as §2"}, "[12]": {"target": "T1, Broad substrate specificity ATP-binding cassette transporter ABCG2", "experiment": "Reversal of ABCG2 (unknown origin)-mediated multidrug resistance in human S1-M1-80 cells assessed as fold-change in mitoxantrone IC50 at 1 uM after 72 hrs by MTT assay relative to mitoxantrone IC50", "format": "cell-based", "conditions": "s1-m1-80, 72 h", "how_it_was_run": "as §3"}, "[13]": {"tested_on": "HEK293", "experiment": "Effect on mitoxantrone-induced cytotoxicity against HEK293 cells assessed as fold change in mitoxantrone IC50 at 2 uM after 72 hrs by CCK8 assay relative to mitoxantrone IC50", "format": "cell-based", "conditions": "human, hek293, 72 h", "how_it_was_run": "(§4)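 Reversal assay in parental pcDNA-HEK293 and transfected HEK293 lines (ABCB1 for colchicine, ABCC1 for etoposide, ABCG2 for mitoxantrone/topotecan). Substrate drug series was given with or without nontoxic modulator (0.5, 1.0, 2.0 or 3.0 μM) for 72 h, with a CCK-8 read-out. Fold-reversal is substrate IC50 without modulator divided by IC50 with modulator. Three independent experiments.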"}, "[14]": {"target": "Multidrug resistance-associated protein 1 (Homo sapiens, UniProt P33527)", "sequence (P33527 whole entry)": "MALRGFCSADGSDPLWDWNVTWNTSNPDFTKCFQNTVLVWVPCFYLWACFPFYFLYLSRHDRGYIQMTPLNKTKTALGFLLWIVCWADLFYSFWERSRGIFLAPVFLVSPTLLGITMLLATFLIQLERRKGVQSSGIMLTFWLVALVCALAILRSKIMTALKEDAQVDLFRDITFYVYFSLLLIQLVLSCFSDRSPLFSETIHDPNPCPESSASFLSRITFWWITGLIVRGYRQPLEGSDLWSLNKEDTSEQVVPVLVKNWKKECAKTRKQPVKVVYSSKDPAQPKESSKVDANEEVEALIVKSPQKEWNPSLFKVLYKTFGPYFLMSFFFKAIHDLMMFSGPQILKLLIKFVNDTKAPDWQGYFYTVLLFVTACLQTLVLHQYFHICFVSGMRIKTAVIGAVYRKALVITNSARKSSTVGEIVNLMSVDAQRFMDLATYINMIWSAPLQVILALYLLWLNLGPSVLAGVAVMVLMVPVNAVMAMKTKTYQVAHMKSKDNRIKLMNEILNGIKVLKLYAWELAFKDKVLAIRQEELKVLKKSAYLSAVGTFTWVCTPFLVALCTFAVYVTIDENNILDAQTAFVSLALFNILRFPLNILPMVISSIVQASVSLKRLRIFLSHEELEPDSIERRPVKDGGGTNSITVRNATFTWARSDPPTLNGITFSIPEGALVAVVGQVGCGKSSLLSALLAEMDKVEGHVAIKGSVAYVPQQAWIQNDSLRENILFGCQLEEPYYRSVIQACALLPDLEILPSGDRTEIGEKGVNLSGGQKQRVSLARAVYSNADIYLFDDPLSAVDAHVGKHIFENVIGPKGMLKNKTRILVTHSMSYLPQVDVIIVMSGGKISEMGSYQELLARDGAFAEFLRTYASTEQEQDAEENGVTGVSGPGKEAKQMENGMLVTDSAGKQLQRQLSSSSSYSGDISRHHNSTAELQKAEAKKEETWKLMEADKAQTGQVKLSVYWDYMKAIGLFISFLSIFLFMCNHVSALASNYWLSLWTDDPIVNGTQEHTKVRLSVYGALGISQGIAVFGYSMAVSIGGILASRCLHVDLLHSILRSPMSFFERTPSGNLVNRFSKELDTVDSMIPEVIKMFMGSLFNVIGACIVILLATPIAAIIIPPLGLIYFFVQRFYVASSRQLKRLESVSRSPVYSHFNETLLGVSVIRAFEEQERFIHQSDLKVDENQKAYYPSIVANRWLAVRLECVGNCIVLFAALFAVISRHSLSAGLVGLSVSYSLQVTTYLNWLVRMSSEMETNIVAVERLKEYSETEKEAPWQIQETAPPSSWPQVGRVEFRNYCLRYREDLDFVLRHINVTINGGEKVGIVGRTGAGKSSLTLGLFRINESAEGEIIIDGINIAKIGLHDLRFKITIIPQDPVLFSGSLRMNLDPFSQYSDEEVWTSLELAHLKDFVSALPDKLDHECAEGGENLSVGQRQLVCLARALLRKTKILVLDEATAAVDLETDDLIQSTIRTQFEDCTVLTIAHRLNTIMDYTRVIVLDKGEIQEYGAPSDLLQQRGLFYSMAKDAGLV", "experiment": "Reversal of human ABCC1-mediated multidrug resistance in HEK293/MRP1 cells assessed as fold-change in etoposide IC50 at 3 uM after 72 hrs by CCK8 relative to etoposide IC50", "format": "cell-based", "how_it_was_run": "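Cells were seeded at 5000/well for 24 h, then given colchicine, etoposide, mitoxantrone or topotecan ± non-toxic modulator (0.5–3.0 μM) for 72 h, with DMSO up to 0.5%. IC50 came from fitted curves (mean ± SD, three experiments). Fold-reversal = IC50 without modulator ÷ IC50 with modulator.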"}, "[15]": {"tested_on": "HEK293", "experiment": "Effect on etoposide-induced cytotoxicity against HEK293 cells assessed as fold change in etoposide IC50 at 3 uM after 72 hrs by CCK8 assay relative to etoposide IC50", "format": "cell-based", "conditions": "human, hek293, 72 h", "how_it_was_run": "as §4"}}, "data": [{"smiles": "C=CC(C)(C)c1cc(/C=C/C(=O)c2ccc(O)cc2)c(OC)cc1O", "note": "[LICOAGROCHACONE A]", "values": [{"measurement": "Activity", "setting": "[1]", "value": 9, "unit": "%"}, {"measurement": "Activity", "setting": "[2]", "value": 0.2, "unit": "%"}, {"measurement": "Activity", "setting": "[3]", "value": 0.2, "unit": "%"}, {"measurement": "fold change (FC)", "setting": "[4]", "value": "2 - 6"}, {"measurement": "IC50", "setting": "[5]", "value": "10 to 50", "unit": "µM"}, {"measurement": "IC50", "setting": "[6]", "value": "10 to 50", "unit": "µM"}, {"measurement": "fold change (FC)", "setting": "[7]", "value": 1.7}, {"measurement": "fold change (FC)", "setting": "[8]", "value": 16.6}, {"measurement": "fold change (FC)", "setting": "[9]", "value": 9.8}, {"measurement": "fold change (FC)", "setting": "[10]", "value": 0.9}, {"measurement": "fold change (FC)", "setting": "[11]", "value": 0.9}, {"measurement": "fold change (FC)", "setting": "[12]", "value": 10.8}, {"measurement": "fold change (FC)", "setting": "[13]", "value": 1}, {"measurement": "fold change (FC)", "setting": "[14]", "value": 1.1}, {"measurement": "fold change (FC)", "setting": "[15]", "value": 0.8}]}]}
